In publication PMC7115568 (European Journal of Medicinal Chemistry, 2014):
“Also recorded” adds a separate entry of the source.

Tests used:
[1] = test system: Tritrichomonas foetus; assay: In vitro protozoal parasite susceptibility assay; assay type: cell-based; details: 24 h; for Average % inhibition at 50 μM (Tritrichomonas foetus): T. foetus strain D1, cells counted with hemacytometer; for inhibition at 50 µM: Tritrichomonas foetus, read-out: Average % inhibition at 50 μM (Tritrichomonas foetus)
How it was run: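 T. foetus strain D1 was screened in TYM Diamond's medium. Test compound was dissolved in DMSO and diluted into the medium. After 24 h exposure, parasites were counted with a hemacytometer.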

[2] = test system: human prostate (PC-3) cancer cell line; assay: In vitro cytotoxic studies; assay type: cell-based; details: PC-3 cells; for Cytotoxicity % inhibition: 72 h, MTT; for Cytotoxicity against PC-3 cell line (in words): tested at 0.2, 2.0 and 20 μM
How it was run: (§1)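 PC-3 cells grown in DMEM with 10% FBS and plated in 96-well format. They were exposed to test compound over 20 μM–0.001 μM for 72 h. MTT was then added (stock 5 mg/ml in PBS) for 4 h. Plates were spun, supernatant removed and formazan dissolved in DMSO with 30 min shaking. A550 was read and percentage inhibition calculated.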

[3] = In vitro cytotoxic studies; assay type: cell-based, human; details: human, PC-3 prostate cancer cells
How it was run: as §1

| Compound | Average % inhibition at 50 μM (Tritrichomonas foetus) [1] [%] | Cytotoxicity % inhibition ([2]; 0.2 μM) [%] | Cytotoxicity % inhibition ([2]; 2 μM) [%] | Cytotoxicity % inhibition ([2]; 20 μM) [%] | inhibition at 50 µM [1] [%] | cytotoxicity at 72 h, 0.2 µM [3] [%] | cytotoxicity at 72 h, 2 µM [3] [%] | cytotoxicity at 72 h, 20 µM [3] [%] | Cytotoxicity against PC-3 cell line (in words) [2] |
| --- | --- | --- | --- | --- | --- | --- | --- | --- | --- |
| 5-Methyl-1-(4-pyrrolidin-1-yl-but-2-ynyl)-1H-indole-2,3-dione [Compound 3m] | 31.8 | 6.8 | 10.5 | 2.4 |  |  |  |  |  |
| O=C1C(=O)N(CC#CCN2CCCCC2)c2ccccc21 [Compound 3a, 1-(4-Piperadin-1-yl-but-2-ynyl)-1H-indole-2,3-dione] | 18.2 | 6.0 | 4.0 | 7.0 |  |  |  |  |  |
| O=C1C(=O)N(CC#CCN2CCCC2)c2ccccc21 [Compound 3b, 1-(4-Pyrrolidin-1-yl-but-2-ynyl)-1H-indole-2,3-dione] |  |  |  |  | 10.6 | 7 | 7 | 3 |  |
| O=C1C(=O)N(CC#CCN2CCOCC2)c2ccccc21 [Compound 3c, 1-(4-Morpholin-4-yl-but-2-ynyl)-1H-indole-2,3-dione] |  |  |  |  | 9.1 | 13.4 | 11.6 | 8.7 |  |
| CCN(CC)CC#CCN1C(=O)C(=O)c2ccccc21 [Compound 3d, 1-(4-Diethylamino-but-2-ynyl)-1H-indole-2,3-dione] |  |  |  |  | 22.7 | 8 | 4.6 | 8 |  |
| O=C1C(=O)N(CC#CCN2CCCCC2)c2ccc(Cl)cc21 [Compound 3e, 5-Chloro-1-(4-piperidin-1-yl-but-2-ynyl)-1H-indole-2,3-dione] |  |  |  |  | 3 | 11.1 | 10.7 | 18.7 |  |
| O=C1C(=O)N(CC#CCN2CCCC2)c2ccc(Cl)cc21 [Compound 3f, 5-Chloro-1-(4-pyrrolidin-1-yl-but-2-ynyl)-1H-indole-2,3-dione] |  |  |  |  | 15.2 | 4.6 | 4.3 | 9.6 |  |
| O=C1C(=O)N(CC#CCN2CCOCC2)c2ccc(Cl)cc21 [Compound 3g, 5-Chloro-1-(4-morpholin-4-yl-but-2-ynyl)-1H-indole-2,3-dione] |  |  |  |  | 22.7 | 0.8 | 4.3 | 3.4 |  |
| CCN(CC)CC#CCN1C(=O)C(=O)c2cc(Cl)ccc21 [Compound 3h, 5-Chloro-1-(4-diethylamino-but-2-ynyl)-1H-indole-2,3-dione] |  |  |  |  | 42.4 | 4.8 | 5.6 | 6.4 |  |
| O=C1C(=O)N(CC#CCN2CCCCC2)c2ccc(F)cc21 [Compound 3i, 5-Fluoro-1-(4-piperidin-1-yl-but-2-ynyl)-1H-indole-2,3-dione] |  |  |  |  | 40.9 | -4.7 | -6 | 5.1 |  |
| O=C1C(=O)N(CC#CCN2CCCC2)c2ccc(F)cc21 [Compound 3j, 5-Fluoro-1-(4-pyrrolidin-1-yl-but-2-ynyl)-1H-indole-2,3-dione] |  |  |  |  | 33.3 | 5 | 4.3 | -2.7 |  |
| O=C1C(=O)N(CC#CCN2CCOCC2)c2ccc(F)cc21 [Compound 3k, 5-Fluoro-1-(4-morpholin-4-yl-but-2-ynyl)-1H-indole-2,3-dione] |  |  |  |  | 56.1 | 3.8 | 0.7 | 3.2 |  |
| CCN(CC)CC#CCN1C(=O)C(=O)c2cc(F)ccc21 [Compound 3l, 1-(4-Diethylamino-but-2-ynyl)-5-fluoro-1H-indole-2,3-dione] |  |  |  |  | 18.2 | 11.6 | 14.5 | 7.9 |  |
| Cc1ccc2c(c1)C(=O)C(=O)N2CC#CCN1CCCC1 [Compound 3n, 5-Methyl-1-(4-pyrrolidin-1-yl-but-2-ynyl)-1H-indole-2,3-dione] |  |  |  |  | 65.2 | 1.9 | 4.7 | 6.1 |  |
| Cc1ccc2c(c1)C(=O)C(=O)N2CC#CCN1CCOCC1 [Compound 3o, 5-Methyl-1-(4-morpholin-4yl-but-2-ynyl)-1H-indole-2,3-dione] |  |  |  |  | 57.6 | 8 | 7.8 | 3.5 |  |
| CCN(CC)CC#CCN1C(=O)C(=O)c2cc(C)ccc21 [Compound 3p, 1-(4-Diethylamino-but-2-ynyl)-5-methyl-1H-indole-2,3-dione] |  |  |  |  | 51.5 | 11.5 | 10.2 | 11.2 |  |
| O=C1C(=O)N(CC#CCN2CCN(CC#CCN3C(=O)C(=O)c4ccccc43)CC2)c2ccccc21 [Compound 5a, Bis-{1-(yl-but-2-ynyl)-1H-indole-2,3-dione} piperazine] | 3.0 | 6.5 | 10.3 | 45.8 |  |  |  |  | cytotoxic |
| O=C1C(=O)N(CC#CCN2CCN(CC#CCN3C(=O)C(=O)c4cc(Cl)ccc43)CC2)c2ccc(Cl)cc21 [Compound 5b, Bis-{5-chloro-1-(yl-but-2-ynyl)-1H-indole-2,3-dione} piperazine] | 7.6 | 24.4 | 28.9 | 24.8 |  |  |  |  |  |
| O=C1C(=O)N(CC#CCN2CCN(CC#CCN3C(=O)C(=O)c4cc(F)ccc43)CC2)c2ccc(F)cc21 [Compound 5c, Bis-{5-fluoro-1-(yl-but-2-ynyl)-1H-indole-2,3-dione} piperazine] | 9.1 | −0.6 | −3.6 | 7.4 |  |  |  |  |  |
| Cc1ccc2c(c1)C(=O)C(=O)N2CC#CCN1CCN(CC#CCN2C(=O)C(=O)c3cc(C)ccc32)CC1 [Compound 5d, Bis-{5-methyl-1-(yl-but-2-ynyl)-1H-indole-2,3-dione} piperazine] | 71.2 | −1.0 | 6.7 | 7.1 |  |  |  |  |  |
| O=C1C(=O)N(CC#CCN2CCN(c3ccnc4cc(Cl)ccc34)CC2)c2ccccc21 [Compound 7a, 1-{4-[4-(7-Chloro-quinolin-4-yl)-piperazin-1-yl]-but-2-ynyl}-1H-indole-2,3-dione] |  |  |  |  | 98.5 | 9 | 10.1 | -3.2 | no cytotoxicity; also recorded: minimal toxicity |
| O=C1C(=O)N(CC#CCN2CCN(c3ccnc4cc(Cl)ccc34)CC2)c2ccc(F)cc21 [Compound 7b, 1-{4-[4-(7-Chloro-quinolin-4-yl)-piperazin-1-yl]-but-2-ynyl}-5-fluoro-1H-indole-2,3-dione] |  |  |  |  | 100 | 2.1 | 5 | 3 | no cytotoxicity |
| O=C1C(=O)N(CC#CCN2CCN(c3ccnc4cc(Cl)ccc34)CC2)c2ccc(Cl)cc21 [Compound 7c, 5-Chloro-1-{4-[4-(7-chloro-quinolin-4-yl)-piperazin-1-yl]-but-2-ynyl}-1H-indole-2,3-dione] |  |  |  |  | 100 | 6.1 | 1.2 | 1.4 | no cytotoxicity; also recorded: minimal toxicity |
| Cc1ccc2c(c1)C(=O)C(=O)N2CC#CCN1CCN(c2ccnc3cc(Cl)ccc23)CC1 [Compound 7d, 1-{4-[4-(7-Chloro-quinolin-4-yl)-piperazin-1-yl]-but-2-ynyl}-5-methyl-1H-indole-2,3-dione] |  |  |  |  | 59.1 | 1.3 | 8.1 | 8.2 | no cytotoxicity; also recorded: minimal toxicity |
| O=C1C(=O)N(CC#CCN2CCN(c3ccnc4cc(Cl)ccc34)CC2)c2ccc([N+](=O)[O-])cc21 [Compound 7e, 1-{4-[4-(7-Chloro-quinolin-4-yl)-piperazin-1-yl]-but-2-ynyl}-5-nitro-1H-indole-2,3-dione] |  |  |  |  | 60.6 | 0.5 | 3.2 | 4.8 |  |
| CS(=O)(=O)N1CCN(Cc2cc3nc(-c4cccc5[nH]ncc45)nc(N4CCOCC4)c3s2)CC1 [GDC-0941, reference compound] |  |  |  |  |  | 30.2 | 56.8 | 72.2 |  |
